As a reminder, the IC50 is the concentration that inhibits the measured activity by half. Higher therefore signals weaker potency in that assay.

The record followed here is BindingDB's records for doi:10.1016/j.bmcl.2006.08.108 (Merck Sharp and Dohme Research Laboratories, 2006).

The target of this assay is 5-hydroxytryptamine receptor 2A (Homo sapiens, UniProt P28223). The assay can be described thus: Displacement of [3H]ketanserin from human 5HT2A receptor expressed in CHOK1 cells. The essentials: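 Membranes from confluent CHO K1 cells expressing human 5-HT2A were incubated with [3H]ketanserin (76 Ci/mmol) for 15 min at 37 °C with shaking at 180 rpm. Buffer was 50 mM Tris pH 7.7, 0.1% ascorbate, pargyline, MgSO4 and 0.5 mM EDTA. Bound and free ligand were separated by GF/B filtration and the filters counted. Mianserin defined non-specific binding. Five-point log titrations were fitted with a four-parameter curve to give IC50 and Ki.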
Sequence of 5-hydroxytryptamine receptor 2A (P28223 whole entry): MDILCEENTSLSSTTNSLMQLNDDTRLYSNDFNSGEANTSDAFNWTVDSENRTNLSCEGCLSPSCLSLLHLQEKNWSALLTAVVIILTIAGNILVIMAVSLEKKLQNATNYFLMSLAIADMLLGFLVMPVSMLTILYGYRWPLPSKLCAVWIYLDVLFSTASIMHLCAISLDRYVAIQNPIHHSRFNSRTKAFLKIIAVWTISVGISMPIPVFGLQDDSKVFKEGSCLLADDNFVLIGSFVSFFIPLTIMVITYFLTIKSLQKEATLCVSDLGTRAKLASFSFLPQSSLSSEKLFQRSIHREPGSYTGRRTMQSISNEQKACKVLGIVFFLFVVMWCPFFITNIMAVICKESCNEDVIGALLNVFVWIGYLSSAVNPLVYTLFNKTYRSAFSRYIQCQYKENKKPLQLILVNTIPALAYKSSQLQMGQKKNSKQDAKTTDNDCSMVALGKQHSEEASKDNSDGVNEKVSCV
Take `Cc1ccc(C2=NCCN=C(N3CCNCC3)C2)cc1` [5-(piperazin-1-yl)-7-p-tolyl-2,3-dihydro-1H-1,4-diazepine]: the half-maximal inhibitory concentration (IC50) was over 1 µM.

Take `Cc1ccc(C2=NCCN=C(N3CCOCC3)C2)cc1` [5-morpholino-7-p-tolyl-2,3-dihydro-1H-1,4-diazepine]: the concentration for half-maximal inhibition (IC50) was over 1 µM.

In the case of `CCN(CC)C1=NCCN=C(c2ccccc2F)C1` [N,N-diethyl-7-(2-fluorophenyl)-2,3-dihydro-1H-1,4-diazepin-5-amine], the IC50 was over 1 µM.

Compound `CCN(CC)C1=NCCN=C(c2ccc(C)cc2)C1` [N,N-diethyl-7-p-tolyl-2,3-dihydro-1H-1,4-diazepin-5-amine] gave an IC50 of over 1 µM.

`CC(C)(C)NC1=NCCN=C(c2ccc(F)cc2F)C1` [N-tert-butyl-7-(2,4-difluorophenyl)-2,3-dihydro-1H-1,4-diazepin-5-amine] showed an IC50 of 0.011 µM. This lies in the double-digit nanomolar range.

`Cc1ccc(C2=NCCN=C(NC(C)(C)C)C2)cc1` [N-tert-butyl-7-p-tolyl-2,3-dihydro-1H-1,4-diazepin-5-amine] returned an IC50 of 0.011 µM. This lies in the double-digit nanomolar range.
